Measurements reported in ChEMBL document CHEMBL1156112, “Discovery of 3-(1H-indol-3-yl)-4-[2-(4-methylpiperazin-1-yl)quinazolin-4-yl]pyrrole-2,5-dione (AEB071), a potent and selective inhibitor of protein kinase C isotypes” (J Med Chem, 2009).
Active and inactive are the calls of the source. The rule behind the calls is not given here.

What was measured:
[1] = target: Tyrosine-protein kinase JAK3 (Homo sapiens, UniProt P52333); assay: Inhibition of human recombinant JAK3
Rattus norvegicus [2] = organism: Rattus norvegicus; assay: Prolongation of allograft survival in rat heterotropic heart transplant model; type: functional, organism-based
[3] = target: Tyrosine-protein kinase HCK (Homo sapiens, UniProt P08631); assay: Inhibition of human recombinant Hck
cells [4] = details: Homo sapiens, Splenocyte
[5] = target: Protein kinase C zeta type (Homo sapiens, UniProt Q05513); assay: Inhibition of PKCzeta by SPA
[6] = target: Hepatocyte growth factor receptor (Homo sapiens, UniProt P08581); assay: Inhibition of human recombinant Met
Cynomolgus monkey = assay: Prolongation of allograft survival in cynomolgus monkey renal allograft model; type: functional, organism-based; details: Macaca fascicularis
Splenocyte = assay: cells; details: Mus musculus, BALB/c
cells [7] = details: Homo sapiens, Jurkat
[8] = target: Tyrosine-protein kinase ABL1 (Homo sapiens, UniProt P00519); assay: Inhibition of human recombinant Abl
[9] = target: Vascular endothelial growth factor receptor 2 (Homo sapiens, UniProt P35968); assay: Inhibition of human recombinant KDR
[10] = target: RAC-alpha serine/threonine-protein kinase (Homo sapiens, UniProt P31749); assay: Inhibition of human recombinant Akt1
[11] = target: Proto-oncogene tyrosine-protein kinase receptor Ret (Homo sapiens, UniProt P07949); assay: Inhibition of human recombinant Ret
[12] = target: Rho-associated protein kinase 1 (Homo sapiens, UniProt Q13464); assay: Inhibition of human recombinant ROCK1
Focal adhesion kinase 1 = Focal adhesion kinase 1 (Homo sapiens, UniProt Q05397); assay: Inhibition of human recombinant FAK
[13] = target: ALK tyrosine kinase receptor (Homo sapiens, UniProt Q9UM73); assay: Inhibition of human recombinant Alk
ALK tyrosine kinase receptor, sequence (Q9UM73 whole entry): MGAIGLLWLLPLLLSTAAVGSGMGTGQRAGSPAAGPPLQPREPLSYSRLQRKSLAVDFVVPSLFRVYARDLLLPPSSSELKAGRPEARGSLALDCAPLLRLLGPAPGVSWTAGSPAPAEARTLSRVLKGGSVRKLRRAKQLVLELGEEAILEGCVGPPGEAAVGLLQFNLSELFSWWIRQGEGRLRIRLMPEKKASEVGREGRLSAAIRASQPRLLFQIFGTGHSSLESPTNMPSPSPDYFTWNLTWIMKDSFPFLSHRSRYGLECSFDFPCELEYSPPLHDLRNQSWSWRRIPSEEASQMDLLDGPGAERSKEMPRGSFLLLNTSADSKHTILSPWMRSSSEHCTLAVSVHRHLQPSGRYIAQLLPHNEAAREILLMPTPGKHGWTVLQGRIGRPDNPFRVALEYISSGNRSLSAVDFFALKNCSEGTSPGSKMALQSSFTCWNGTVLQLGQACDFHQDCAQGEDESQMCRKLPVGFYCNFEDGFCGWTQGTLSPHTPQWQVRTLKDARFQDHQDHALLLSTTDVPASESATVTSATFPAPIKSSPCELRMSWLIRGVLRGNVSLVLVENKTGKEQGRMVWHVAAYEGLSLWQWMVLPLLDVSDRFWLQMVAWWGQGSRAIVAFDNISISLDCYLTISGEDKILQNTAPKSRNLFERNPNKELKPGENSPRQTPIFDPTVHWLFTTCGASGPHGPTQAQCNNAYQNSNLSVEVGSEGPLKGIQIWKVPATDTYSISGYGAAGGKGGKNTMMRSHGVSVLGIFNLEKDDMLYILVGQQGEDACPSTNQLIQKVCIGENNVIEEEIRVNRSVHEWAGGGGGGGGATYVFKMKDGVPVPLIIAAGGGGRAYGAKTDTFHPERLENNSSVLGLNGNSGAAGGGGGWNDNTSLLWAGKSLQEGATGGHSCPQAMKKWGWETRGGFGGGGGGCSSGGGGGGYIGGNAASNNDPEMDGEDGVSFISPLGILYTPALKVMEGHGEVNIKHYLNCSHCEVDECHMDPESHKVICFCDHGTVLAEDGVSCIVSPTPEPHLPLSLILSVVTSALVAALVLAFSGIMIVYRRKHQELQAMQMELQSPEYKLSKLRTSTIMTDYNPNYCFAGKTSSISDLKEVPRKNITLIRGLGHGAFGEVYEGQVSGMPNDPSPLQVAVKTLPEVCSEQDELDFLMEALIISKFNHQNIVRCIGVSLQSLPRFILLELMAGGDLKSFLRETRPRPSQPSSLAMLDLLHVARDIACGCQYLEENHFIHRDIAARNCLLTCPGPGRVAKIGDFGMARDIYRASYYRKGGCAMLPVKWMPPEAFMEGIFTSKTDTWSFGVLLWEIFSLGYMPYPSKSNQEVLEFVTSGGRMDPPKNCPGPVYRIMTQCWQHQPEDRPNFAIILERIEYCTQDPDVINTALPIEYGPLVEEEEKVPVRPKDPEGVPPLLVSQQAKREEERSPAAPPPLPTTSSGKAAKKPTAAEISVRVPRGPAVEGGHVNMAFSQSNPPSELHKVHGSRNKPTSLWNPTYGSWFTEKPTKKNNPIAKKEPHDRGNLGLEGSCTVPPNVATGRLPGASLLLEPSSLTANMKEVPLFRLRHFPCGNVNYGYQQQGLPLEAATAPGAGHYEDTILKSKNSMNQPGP

[14] = target: Mast/stem cell growth factor receptor Kit (Homo sapiens, UniProt P10721); assay: Inhibition of human recombinant Kit
[15] = Volume of distribution at steady state in OFA rat at 5 mg/kg, iv; type: ADME, organism-based; design: dose 5 mg/kg, route intravenous; details: in vivo, read-out: Vdss
Summary of the method: (§1)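 Rats dosed either 5 mg/kg iv in 75% saline (0.9%)-25% PEG400 or 20 mg/kg po in 75% water-25% PEG400. OFA or Lewis rats were used depending on the compound. Values are averages of three animals. AUC is extrapolated to infinity. Oral bioavailability (F) comes from the po and iv exposures.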

[16] = Inhibition of human recombinant PKA
[17] = target: Protein kinase C theta type (Homo sapiens, UniProt Q04759); assay: Inhibition of PKCtheta by SPA
[18] = target: Vascular endothelial growth factor receptor 3 (Homo sapiens, UniProt P35916); assay: Inhibition of human recombinant Flt4
[19] = target: Tyrosine-protein kinase Fyn (Homo sapiens, UniProt P06241); assay: Inhibition of human recombinant Fyn
[20] = target: Tyrosine-protein kinase JAK1 (Homo sapiens, UniProt P23458); assay: Inhibition of human recombinant JAK1
[21] = target: Tyrosine-protein kinase JAK2 (Homo sapiens, UniProt O60674); assay: Inhibition of human recombinant JAK2
[22] = target: Phosphatidylinositol 4,5-bisphosphate 3-kinase catalytic subunit delta isoform (Homo sapiens, UniProt O00329); assay: Inhibition of human recombinant PI3Kdelta
[23] = target: Mitogen-activated protein kinase 9 (Homo sapiens, UniProt P45984); assay: Inhibition of human recombinant JNK2
Mitogen-activated protein kinase 9, sequence (P45984 whole entry): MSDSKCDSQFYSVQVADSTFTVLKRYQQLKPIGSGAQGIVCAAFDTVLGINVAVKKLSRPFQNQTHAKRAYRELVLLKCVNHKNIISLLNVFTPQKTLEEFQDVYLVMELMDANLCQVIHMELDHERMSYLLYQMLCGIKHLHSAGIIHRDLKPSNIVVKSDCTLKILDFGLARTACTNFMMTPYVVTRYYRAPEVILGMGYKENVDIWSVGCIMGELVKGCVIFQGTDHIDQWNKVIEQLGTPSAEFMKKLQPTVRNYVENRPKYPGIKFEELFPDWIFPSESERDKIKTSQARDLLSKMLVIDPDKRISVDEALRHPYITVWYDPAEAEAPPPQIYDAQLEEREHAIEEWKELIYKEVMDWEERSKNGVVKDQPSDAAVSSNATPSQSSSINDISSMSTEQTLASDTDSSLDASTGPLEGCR

[24] = Clearance in OFA rat at 5 mg/kg, iv; type: ADME, organism-based; design: dose 5 mg/kg, route intravenous; details: in vivo; summary of the method: as §1
cells [25] = details: Mus musculus, CBA, Bone marrow cell
[26] = target: Rho-associated protein kinase 2 (Homo sapiens, UniProt O75116); assay: Inhibition of human recombinant ROCK2
[27] = target: Tyrosine-protein kinase SYK (Homo sapiens, UniProt P43405); assay: Inhibition of human recombinant Syk
[28] = target: Serine/threonine-protein kinase PAK 2 (Homo sapiens, UniProt Q13177); assay: Inhibition of human recombinant PAK2
Serine/threonine-protein kinase PAK 2, sequence (Q13177 whole entry): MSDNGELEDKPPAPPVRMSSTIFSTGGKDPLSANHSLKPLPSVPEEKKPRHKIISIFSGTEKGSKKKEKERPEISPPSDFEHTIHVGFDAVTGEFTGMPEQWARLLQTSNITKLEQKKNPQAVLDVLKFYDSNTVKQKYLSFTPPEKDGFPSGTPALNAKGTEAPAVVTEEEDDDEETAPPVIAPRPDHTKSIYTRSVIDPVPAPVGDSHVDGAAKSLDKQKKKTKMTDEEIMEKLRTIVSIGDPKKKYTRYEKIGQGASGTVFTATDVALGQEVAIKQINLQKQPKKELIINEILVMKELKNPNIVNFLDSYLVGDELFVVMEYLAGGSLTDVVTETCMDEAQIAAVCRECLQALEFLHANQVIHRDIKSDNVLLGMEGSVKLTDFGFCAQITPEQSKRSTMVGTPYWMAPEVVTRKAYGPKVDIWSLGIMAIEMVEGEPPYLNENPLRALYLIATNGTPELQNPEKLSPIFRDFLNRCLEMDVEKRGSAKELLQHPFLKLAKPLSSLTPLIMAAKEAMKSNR

[29] = target: Glycogen synthase kinase-3 beta (Homo sapiens, UniProt P49841); assay: Inhibition of human recombinant GSK3-beta
[30] = target: Cyclin-dependent kinase 2/cyclin A (Homo sapiens, UniProt P24941); assay: Inhibition of human recombinant CDK2/cyclin A; type: protein-complex assay
[31] = Elimination half life in OFA rat at 5 mg/kg, iv; type: ADME, organism-based; design: dose 5 mg/kg, route intravenous; details: in vivo, read-out: beta t1/2 (converted); summary of the method: as §1
[32] = target: Tyrosine-protein kinase Lck (Homo sapiens, UniProt P06239); assay: Inhibition of human recombinant Lck
Ephrin type-B receptor 4 = Ephrin type-B receptor 4 (Homo sapiens, UniProt P54760); assay: Inhibition of human recombinant EphB4
[33] = target: Mitogen-activated protein kinase 14 (Homo sapiens, UniProt Q16539); assay: Inhibition of human recombinant p38alpha
[34] = target: T1, Protein kinase C epsilon type (Homo sapiens, UniProt Q02156); assay: Inhibition of PKCepsilon by SPA
T1 sequence (Q02156 whole entry): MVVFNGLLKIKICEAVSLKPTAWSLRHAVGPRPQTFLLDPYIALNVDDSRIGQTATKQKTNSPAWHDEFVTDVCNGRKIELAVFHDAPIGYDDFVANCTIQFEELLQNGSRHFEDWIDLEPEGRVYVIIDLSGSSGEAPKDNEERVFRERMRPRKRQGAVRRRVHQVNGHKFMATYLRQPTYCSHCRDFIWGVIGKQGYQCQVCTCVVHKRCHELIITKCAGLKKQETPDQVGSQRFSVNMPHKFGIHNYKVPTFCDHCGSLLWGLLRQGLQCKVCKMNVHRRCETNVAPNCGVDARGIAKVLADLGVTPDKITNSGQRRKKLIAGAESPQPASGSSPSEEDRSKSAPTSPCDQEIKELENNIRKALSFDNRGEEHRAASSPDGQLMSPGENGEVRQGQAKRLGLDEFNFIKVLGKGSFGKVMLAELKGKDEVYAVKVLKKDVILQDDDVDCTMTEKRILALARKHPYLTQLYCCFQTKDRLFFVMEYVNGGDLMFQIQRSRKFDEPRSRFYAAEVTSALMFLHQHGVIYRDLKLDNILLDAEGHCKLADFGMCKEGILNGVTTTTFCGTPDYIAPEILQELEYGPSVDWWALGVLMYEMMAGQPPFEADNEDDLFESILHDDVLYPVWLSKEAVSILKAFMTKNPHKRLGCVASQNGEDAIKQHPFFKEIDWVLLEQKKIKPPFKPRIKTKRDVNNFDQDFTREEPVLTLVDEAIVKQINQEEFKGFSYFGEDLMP

[35] = Cmax in OFA rat at 20 mg/kg, po; type: ADME, organism-based; design: dose 20 mg/kg, route oral; details: in vivo; summary of the method: as §1
[36] = target: Protein kinase C eta type (Homo sapiens, UniProt P24723); assay: Inhibition of PKCeta by SPA
[37] = Dissociation constant, pKa of the compound; type: physicochemical
[38] = AUC (0 to infinity) in OFA rat at 5 mg/kg, iv; type: ADME, organism-based; design: time infinity, dose 5 mg/kg, route intravenous; details: plasma; summary of the method: as §1
[39] = Oral bioavailability in OFA rat at 20 mg/kg, po; type: ADME, organism-based; details: in vivo; summary of the method: as §1
[40] = target: Mitogen-activated protein kinase 10 (Homo sapiens, UniProt P53779); assay: Inhibition of human recombinant JNK3
[41] = target: Receptor tyrosine-protein kinase erbB-2 (Homo sapiens, UniProt P04626); assay: Inhibition of human recombinant HER2
[42] = target: Tyrosine-protein kinase BTK (Homo sapiens, UniProt Q06187); assay: Inhibition of human recombinant Btk
[43] = Tmax in OFA rat at 20 mg/kg, po; type: ADME, organism-based; design: dose 20 mg/kg, route oral; details: in vivo; summary of the method: as §1
Rattus norvegicus [44] = organism: Rattus norvegicus; assay: Immunosuppressive activity in rat localized graft-versus-host model; type: functional, organism-based
[45] = target: Phosphatidylinositol 4,5-bisphosphate 3-kinase catalytic subunit beta isoform (Homo sapiens, UniProt P42338); assay: Inhibition of human recombinant PI3Kbeta
Phosphatidylinositol 4,5-bisphosphate 3-kinase catalytic subunit beta isoform, sequence (P42338 whole entry, canonical isoform): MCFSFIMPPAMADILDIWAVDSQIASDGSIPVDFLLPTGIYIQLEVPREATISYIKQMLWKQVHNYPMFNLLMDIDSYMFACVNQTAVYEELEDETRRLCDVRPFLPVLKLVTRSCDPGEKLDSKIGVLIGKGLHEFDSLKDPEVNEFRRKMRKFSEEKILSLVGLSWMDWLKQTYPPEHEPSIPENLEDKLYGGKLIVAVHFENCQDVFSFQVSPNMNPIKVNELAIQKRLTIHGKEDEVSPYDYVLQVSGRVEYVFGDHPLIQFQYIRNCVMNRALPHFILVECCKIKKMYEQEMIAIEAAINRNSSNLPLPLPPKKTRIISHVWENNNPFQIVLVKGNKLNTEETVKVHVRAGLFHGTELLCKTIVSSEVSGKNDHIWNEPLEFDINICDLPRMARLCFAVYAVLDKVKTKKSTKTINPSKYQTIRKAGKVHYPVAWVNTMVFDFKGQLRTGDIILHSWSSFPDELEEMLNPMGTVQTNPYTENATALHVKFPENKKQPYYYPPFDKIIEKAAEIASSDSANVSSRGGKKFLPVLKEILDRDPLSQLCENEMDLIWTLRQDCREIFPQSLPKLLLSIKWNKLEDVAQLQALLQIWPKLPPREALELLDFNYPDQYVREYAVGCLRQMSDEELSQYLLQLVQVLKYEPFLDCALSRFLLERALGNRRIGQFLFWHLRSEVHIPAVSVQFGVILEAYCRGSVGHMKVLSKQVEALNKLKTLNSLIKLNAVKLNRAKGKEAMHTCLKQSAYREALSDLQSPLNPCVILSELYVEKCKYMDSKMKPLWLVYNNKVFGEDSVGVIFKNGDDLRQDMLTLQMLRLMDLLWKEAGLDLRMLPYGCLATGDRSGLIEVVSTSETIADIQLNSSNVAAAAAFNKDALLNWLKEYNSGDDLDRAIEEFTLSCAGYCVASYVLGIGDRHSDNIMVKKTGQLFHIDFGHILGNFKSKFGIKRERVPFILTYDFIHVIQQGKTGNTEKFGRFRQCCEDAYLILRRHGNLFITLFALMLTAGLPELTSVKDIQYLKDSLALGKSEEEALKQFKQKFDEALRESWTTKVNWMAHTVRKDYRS

[46] = target: Insulin-like growth factor 1 receptor (Homo sapiens, UniProt P08069); assay: Inhibition of human recombinant IGF1R
[47] = target: Mitogen-activated protein kinase 8 (Homo sapiens, UniProt P45983); assay: Inhibition of human recombinant JNK1
Mitogen-activated protein kinase 8, sequence (P45983 whole entry): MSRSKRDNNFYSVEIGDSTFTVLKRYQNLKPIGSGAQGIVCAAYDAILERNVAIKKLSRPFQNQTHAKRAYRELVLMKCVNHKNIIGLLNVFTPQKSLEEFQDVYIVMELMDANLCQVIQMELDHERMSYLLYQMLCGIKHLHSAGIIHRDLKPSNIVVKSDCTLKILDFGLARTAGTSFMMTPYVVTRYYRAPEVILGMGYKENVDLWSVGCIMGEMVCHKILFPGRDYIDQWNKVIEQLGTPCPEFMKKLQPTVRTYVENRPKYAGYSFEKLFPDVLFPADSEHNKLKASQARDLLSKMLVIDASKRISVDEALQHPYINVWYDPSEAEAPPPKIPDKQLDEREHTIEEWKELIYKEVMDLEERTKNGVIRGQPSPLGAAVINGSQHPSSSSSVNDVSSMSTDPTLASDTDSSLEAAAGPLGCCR

[48] = target: Tyrosine-protein kinase ZAP-70 (Homo sapiens, UniProt P43403); assay: Inhibition of human recombinant ZAP70
[49] = target: Protein kinase C delta type (Homo sapiens, UniProt Q05655); assay: Inhibition of PKCdelta by SPA
[50] = AUC (0 to infinity) in OFA rat at 20 mg/kg, po; type: ADME, organism-based; design: dose 20 mg/kg, route oral, time infinity; details: plasma; summary of the method: as §1
[51] = target: Phosphatidylinositol 4,5-bisphosphate 3-kinase catalytic subunit alpha isoform (Homo sapiens, UniProt P42336); assay: Inhibition of human recombinant PI3Kalpha
[52] = target: Phosphatidylinositol 4,5-bisphosphate 3-kinase catalytic subunit gamma isoform (Homo sapiens, UniProt P48736); assay: Inhibition of human recombinant PI3Kgamma
[53] = target: Tyrosine-protein kinase receptor UFO (Homo sapiens, UniProt P30530); assay: Inhibition of human recombinant Axl
Tyrosine-protein kinase receptor UFO, sequence (P30530 whole entry): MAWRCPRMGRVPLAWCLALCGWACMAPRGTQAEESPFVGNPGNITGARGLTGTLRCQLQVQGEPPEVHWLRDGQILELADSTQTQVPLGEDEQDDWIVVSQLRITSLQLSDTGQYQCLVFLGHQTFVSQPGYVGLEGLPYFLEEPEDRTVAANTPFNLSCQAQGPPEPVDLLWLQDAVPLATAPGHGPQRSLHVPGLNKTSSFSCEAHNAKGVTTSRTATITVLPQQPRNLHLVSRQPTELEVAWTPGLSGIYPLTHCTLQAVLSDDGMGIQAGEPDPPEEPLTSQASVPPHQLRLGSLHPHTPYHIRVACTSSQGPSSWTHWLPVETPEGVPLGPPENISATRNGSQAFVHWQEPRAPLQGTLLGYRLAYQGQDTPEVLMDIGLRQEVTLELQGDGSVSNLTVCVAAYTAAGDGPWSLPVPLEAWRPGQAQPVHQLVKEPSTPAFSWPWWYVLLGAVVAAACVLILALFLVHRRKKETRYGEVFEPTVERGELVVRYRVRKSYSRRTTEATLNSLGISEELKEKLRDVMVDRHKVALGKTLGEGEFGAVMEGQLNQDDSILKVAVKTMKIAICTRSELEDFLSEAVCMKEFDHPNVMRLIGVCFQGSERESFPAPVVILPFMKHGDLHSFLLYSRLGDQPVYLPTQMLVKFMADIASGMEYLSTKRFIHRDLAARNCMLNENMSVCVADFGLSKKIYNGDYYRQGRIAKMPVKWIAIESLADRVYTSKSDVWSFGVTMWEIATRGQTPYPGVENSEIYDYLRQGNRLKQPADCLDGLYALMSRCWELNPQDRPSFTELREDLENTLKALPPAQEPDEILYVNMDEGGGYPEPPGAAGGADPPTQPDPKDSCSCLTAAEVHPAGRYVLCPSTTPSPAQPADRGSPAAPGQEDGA

CN1CCN(c2nc(C3=C(c4c[nH]c5ccccc45)C(=O)NC3=O)c3ccccc3n2)CC1 [SOTRASTAURIN]
IC50 [1]: 1500 nM
Activity (Rattus norvegicus [2]): Active
IC50 [3]: > 10 µM
IC50 (cells [4]): 34 nM
IC50 [5]: 5.4 µM
IC50 [6]: > 10 µM
Activity (Cynomolgus monkey): Active
IC50 (Splenocyte): 128 nM
IC50 (cells [7]): 54 nM
IC50 [8]: 3.3 µM
IC50 [9]: 3.9 µM
IC50 [10]: > 10 µM
IC50 [11]: > 10 µM
IC50 [12]: > 10 µM
IC50 (Focal adhesion kinase 1): 8.3 µM
IC50 [13]: > 10 µM
IC50 [14]: > 10 µM
Vd [15]: 6.5 L/kg
IC50 [16]: 3.4 µM
IC50 [17]: 1 nM
IC50 [18]: 4.6 µM
IC50 [19]: 5.5 µM
IC50 [20]: 7.3 µM
IC50 [21]: > 10 µM
IC50 [22]: > 10 µM
IC50 [23]: > 10 µM
clearance [24]: 51.2 mL/min/kg
IC50 (cells [25]): 3.7 µM
IC50 [26]: > 10 µM
IC50 [27]: > 10 µM
IC50 [28]: > 10 µM
IC50 [29]: 870 nM
IC50 [30]: 2300 nM
half-life [31]: 192 min
IC50 [32]: > 10 µM
IC50 (Ephrin type-B receptor 4): > 10 µM
IC50 [33]: > 10 µM
IC50 [34]: 6.2 nM
Cmax [35]: 622 ng/mL
IC50 [36]: 6.1 nM
pKa [37]: 7.4
AUC(0-inf) [38]: 1630 ng·h/mL
bioavailability [39]: 34%
IC50 [40]: > 10 µM
IC50 [41]: > 10 µM
IC50 [42]: > 10 µM
Tmax [43]: 30 min
Activity (Rattus norvegicus [44]): Active
IC50 [45]: > 10 µM
IC50 [46]: > 10 µM
IC50 [47]: > 10 µM
IC50 [48]: > 10 µM
IC50 [49]: 1.3 nM
AUC(0-inf) [50]: 2210 ng·h/mL
IC50 [51]: > 10 µM
IC50 [52]: > 10 µM
IC50 [53]: 9.1 µM
